Activity calls are given as the source filed them. The rule behind the calls is not given here.
Tests used:
[1] = target: T1, Galectin-1 (Homo sapiens, UniProt P09382); experiment: Binding affinity to Galectin-1 in human Jurkat E6-1 cells surface glycans assessed as attenuation of agglutination at 20 uM by morphometric analysis; assay type: cell-based
Summary of the method: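 Jurkat E6.1 cells (2 × 10^6 per 200 μL RPMI 1640) agglutinated with 1 μM gal-1 and incubated at 22 °C in medium alone or with 20 μM compound. Agglutination imaged by inverted phase microscopy, then digitally quantified by pixel-based morphometric analysis.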

[2] = tested on: SK-HEP1; experiment: Cytotoxicity against human SKHEP1 cells assessed as cell viability by MTT assay; assay type: functional, cell-based
Summary of the method: (§1)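 Cells grown as monolayers in RPMI with 10% FCS and 2 mM glutamine at 37 °C, 5% CO2, seeded at 2 × 10^3 cells/well. Then 72 h drug exposure and 48 h wash-out, followed by 0.4 mg/mL MTT for 4 h at 37 °C. Formazan dissolved in DMSO, absorbance read at 560 nm, and IC50 determined per cell line.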

[3] = tested on: DU-145; experiment: Cytotoxicity against human DU145 cells assessed as cell viability by MTT assay; assay type: functional, cell-based; summary of the method: as §1
[4] = tested on: HEp-2; experiment: Cytotoxicity against human Hep2 cells assessed as cell viability by MTT assay; assay type: functional, cell-based; summary of the method: as §1
[5] = tested on: COLO 205; experiment: Cytotoxicity against human COLO205-R cells assessed as cell viability by MTT assay; assay type: functional, cell-based; summary of the method: as §1
[6] = tested on: COLO 205; experiment: Cytotoxicity against human COLO205-S cells assessed as cell viability by MTT assay; assay type: functional, cell-based; summary of the method: as §1
[7] = tested on: HT-29; experiment: Cytotoxicity against human HT-29 cells assessed as cell viability by MTT assay; assay type: functional, cell-based; summary of the method: as §1
[8] = tested on: SQ20B; experiment: Cytotoxicity against human SQ20B cells assessed as cell viability by MTT assay; assay type: functional, cell-based; summary of the method: as §1
[9] = target: T1, Galectin-1; experiment: Binding affinity to human [15N]-labelled Galectin-1 at 60 uM by heteronuclear NMR spectroscopy analysis
Summary of the method: (§2)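 Uniformly 15N-labeled recombinant human gal-1 was expressed in E. coli BL21(DE3) and dissolved at 1 mg/mL in 20 mM potassium phosphate, pH 7.0, 50 μM EDTA, 95% H2O/5% D2O. Compound was titrated and followed by 1H-15N HSQC, reading resonance broadening and intensity changes. Averaged intensity change was plotted against free ligand, with bound ligand estimated from total gal-1 monomer (60 μM).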

[10] = target: T1, Galectin-1; experiment: Binding affinity to human [15N]-labelled Galectin-1 by heteronuclear NMR spectroscopy analysis; summary of the method: as §2
[11] = target: T1, Galectin-1; experiment: Inhibition of lactose binding to human [15N]-labelled Galectin-1 at molar ratio of 1:5 Gal1:compound by heteronuclear NMR spectroscopy analysis
[12] = target: T1, Galectin-1; experiment: Inhibition of FITC-conjugated human Galectin-1binding to CD4+ cell surface glycans of gal1 -/- mouse after 30 mins by flow cytometry
Summary of the method: (§3)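 Splenocytes from gal-1−/− mice, with RBCs lysed in ACK for 5 min on ice. Cells stained with lineage antibodies for 40 min on ice, then given FITC-gal-1 (0.1 or 0.2 μM; FITC:protein labeling ratio 10:1) with or without compound for 30 min on ice. Binding read by multiparameter flow cytometry gated on CD4+, CD8+ and CD31+ cells.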

[13] = target: T1, Galectin-1; experiment: Inhibition of FITC-conjugated human Galectin-1binding to CD8+ cell surface glycans of gal1 -/- mouse after 30 mins by flow cytometry; summary of the method: as §3
[14] = target: T1, Galectin-1; experiment: Inhibition of FITC-conjugated human Galectin-1binding to CD31+ endothelial cell surface glycans of gal1 -/- mouse after 30 mins by flow cytometry; summary of the method: as §3
[15] = target: T1, Galectin-1; experiment: Inhibition of FITC-conjugated human Galectin-1binding to CD4+ cell surface glycans of gal1 -/- mouse at 20 uM after 30 mins by flow cytometry; summary of the method: as §3
[16] = target: T1, Galectin-1; experiment: Inhibition of FITC-conjugated human Galectin-1binding to CD8+ cell surface glycans of gal1 -/- mouse at 20 uM after 30 mins by flow cytometry; summary of the method: as §3
[17] = target: T1, Galectin-1; experiment: Inhibition of FITC-conjugated human Galectin-1binding to CD4+ cell surface glycans of gal1 -/- mouse at 100 uM after 30 mins by flow cytometry; summary of the method: as §3
[18] = target: T1, Galectin-1; experiment: Inhibition of FITC-conjugated human Galectin-1binding to CD8+ cell surface glycans of gal1 -/- mouse at 100 uM after 30 mins by flow cytometry; summary of the method: as §3
[19] = target: T1, Galectin-1; experiment: Inhibition of FITC-conjugated human Galectin-1binding to CD31+ endothelial cell surface glycans of gal1 -/- mouse at 20 uM after 30 mins by flow cytometry; summary of the method: as §3
[20] = target: T1, Galectin-1; experiment: Inhibition of FITC-conjugated human Galectin-1binding to CD31+ endothelial cell surface glycans of gal1 -/- mouse at 100 uM after 30 mins by flow cytometry; summary of the method: as §3

T1 sequence (P09382 whole entry): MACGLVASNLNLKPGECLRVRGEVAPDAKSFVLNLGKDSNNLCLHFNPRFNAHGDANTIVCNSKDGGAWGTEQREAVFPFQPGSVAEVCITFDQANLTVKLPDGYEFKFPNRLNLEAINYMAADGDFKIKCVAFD

`CN(C)CCNC(=O)COc1c2cccc1Cc1cccc(c1OCC(=O)NCCN(C)C)Cc1cccc(c1OCC(=O)NCCN(C)C)Cc1cccc(c1OCC(=O)NCCN(C)C)C2` [OTX-008] was tested, and the Activity [1] was 80%, the Activity [2] was “Dose-dependent effect” and the Activity [3] was “Dose-dependent effect”. For the same molecule, the Activity [4] was “Dose-dependent effect”, the Activity [5] was “Dose-dependent effect” and the Activity [6] was “Dose-dependent effect”. The Activity [7] was “Dose-dependent effect”, the Activity [8] was “Dose-dependent effect” and the Activity [9] was 50%. For the same molecule, the Kd [10] was 30 µM, the inhibition [11] was “Active” and the inhibition [12] was “Dose-dependent effect”. The inhibition [13] was “Dose-dependent effect”, the inhibition [14] was “Dose-dependent effect” and the inhibition [15] was 80%. For the same molecule, the inhibition [16] was 80%, the inhibition [17] was 100% and the inhibition [18] was 100%. The inhibition [19] was 50% and the inhibition [20] was 70%.

— ChEMBL document CHEMBL2086291, “Antitumor agent calixarene 0118 targets human galectin-1 as an allosteric inhibitor of carbohydrate binding” (J Med Chem, 2012)
